Measurements as given in ChEMBL document CHEMBL1149258, “Synthesis and structure-activity relationships of novel histamine H1 antagonists: indolylpiperidinyl benzoic acid derivatives” (J Med Chem, 2004).
Calls of active or inactive are those of the source. Unless noted, no cut-off for these calls is given here.

Tested on: not listed separately
Assay: Volume of distribution at steady state in Wistar rat at 1 mg/kg, iv after 8 hrs
Assay type: ADME, organism-based
Design: dose 1 mg/kg, route intravenous
Conditions: in vivo, read-out: Vss
Summary of the method: (§1)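 Male Wistar rats, fasted overnight, dosed iv at 1 mg/kg. Blood sampled from 0.1 to 24 h; plasma stored at -20 °C. Levels measured by isocratic HPLC-UV (225 nm) after on-line solid-phase extraction, or by HPLC-MS (ESI+) for one analyte. Parameters from noncompartmental analysis.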
`COc1ccc(CN2CCC(c3cn(Cc4cccs4)c4ccccc34)CC2)cc1C(=O)O` showed a Vd of 1.8 L/kg.

Tested on: Cavia porcellus
Assay: Effect on QT interval prolongation in Dunkin-Hartley guinea pigs at 3 mg/kg, iv
Assay type: functional, organism-based
Design: dose 3 mg/kg
Conditions: not given
In the case of `O=C(O)COCCN1CCN(C(c2ccccc2)c2ccc(Cl)cc2)CC1` (centres undefined), the Activity is reported as “inactive”.

Tested on: Rattus norvegicus
Assay: Inhibition of increase in histamine-induced cutaneous vascular permeability in orally dosed Wistar rat model after 8 hrs
Assay type: functional
Conditions: po
Summary of the method: (§2)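 Male Wistar rats (150-175 g), fasted, dosed orally in 0.5% methylcellulose/0.1% Tween 80 (10 mL/kg), n=5. At 1 or 8 h after dosing, four intradermal injections of 5 µg histamine were given, plus iv 0.5% Evans Blue. Papule area (ellipse) measured 1 h later. ED50 in mg/kg po.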
In the case of `O=C(O)c1ccccc1OCCN1CCC(c2cn(Cc3ccoc3)c3cc(F)ccc23)CC1`, the ED50 is reported as 0.17 mg/kg (antagonist). With `COc1ccc(CN2CCC(c3cn(Cc4cccs4)c4ccccc34)CC2)cc1C(=O)O` the ED50 was 0.56 mg/kg (antagonist). For `CCCCn1cc(C2CCN(CCOc3ccccc3C(=O)O)CC2)c2ccc(F)cc21`, the ED50 was 0.14 mg/kg (antagonist). For `CCOCCn1cc(C2CCN(Cc3ccc(C(=O)O)cc3)CC2)c2ccccc21`, the ED50 was 0.15 mg/kg (antagonist).

Tested on: Rattus norvegicus
Assay: Inhibition of increase in histamine-induced cutaneous vascular permeability in orally dosed Wistar rat model after 4 hrs
Assay type: functional
Conditions: po
Summary of the method: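 Fasted male rats (150-175 g; n=5 per condition) dosed orally in 0.5% methylcellulose/0.1% Tween 80. At 4 h, under light ether, received four intradermal injections of 5 µg histamine, then 0.5% Evans Blue iv. Killed 1 h later. Papule area from maximum and minimum diameters (ellipse); inhibition of papule area; ED50 (mg/kg, po).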
`O=C(O)c1ccccc1OCCN1CCC(c2cn(Cc3ccoc3)c3cc(F)ccc23)CC1` showed an ED50 of 0.12 mg/kg. `COc1ccc(CN2CCC(c3cn(Cc4cccs4)c4ccccc34)CC2)cc1C(=O)O` gave an ED50 of 0.24 mg/kg. Compound `CCCCn1cc(C2CCN(CCOc3ccccc3C(=O)O)CC2)c2ccc(F)cc21` has an ED50 of 0.07 mg/kg.

Tested on: not listed separately
Assay: Clearance in Wistar rat at 1 mg/kg, iv after 8 hrs
Assay type: ADME, organism-based
Design: dose 1 mg/kg, route intravenous
Conditions: in vivo
Summary of the method: as §1
With `COc1ccc(CN2CCC(c3cn(Cc4cccs4)c4ccccc34)CC2)cc1C(=O)O` the clearance was 10 mL/min/kg.

Tested on: Rattus norvegicus
Assay: Inhibition of increase in histamine-induced cutaneous vascular permeability in orally dosed Wistar rat model after 1 hrs
Assay type: functional
Conditions: po
Summary of the method: as §2
With `COc1ccc(CN2CCC(c3cn(Cc4cccs4)c4ccccc34)CC2)cc1C(=O)O` the ED50 was 0.32 mg/kg. Compound `CCOC(=O)N1CCC(=C2c3ccc(Cl)cc3CCc3cccnc32)CC1` [LORATADINE] has an ED50 of 0.75 mg/kg.

Target: Histamine H1 receptor (Cavia porcellus, UniProt P31389)
Sequence (P31389 whole entry): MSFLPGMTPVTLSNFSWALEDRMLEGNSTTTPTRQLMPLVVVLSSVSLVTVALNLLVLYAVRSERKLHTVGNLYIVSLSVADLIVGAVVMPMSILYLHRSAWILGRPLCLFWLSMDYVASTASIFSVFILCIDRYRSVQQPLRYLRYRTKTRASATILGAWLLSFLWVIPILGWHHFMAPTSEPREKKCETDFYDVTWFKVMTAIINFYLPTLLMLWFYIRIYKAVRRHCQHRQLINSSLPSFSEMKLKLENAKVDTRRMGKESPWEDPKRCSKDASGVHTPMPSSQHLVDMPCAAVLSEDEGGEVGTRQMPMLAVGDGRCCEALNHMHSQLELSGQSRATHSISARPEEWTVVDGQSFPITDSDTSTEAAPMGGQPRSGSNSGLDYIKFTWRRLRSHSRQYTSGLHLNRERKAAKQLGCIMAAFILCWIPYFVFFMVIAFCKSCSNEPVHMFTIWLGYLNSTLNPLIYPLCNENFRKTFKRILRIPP
Assay: Displacement of [3H]mepyramine from histamine H1 receptor in guinea pig cerebellum membranes
Assay type: cell membranes, Membrane
Conditions: not given
Summary of the method: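 Guinea pig cerebellum membranes (160 µg/mL) incubated with 0.7 nM [3H]-mepyramine at 30 °C for 30 min, 0.5 mL final volume, ended by filtration. Nonspecific binding with 10 µM promethazine. At least six concentrations in duplicate; IC50 by nonlinear regression. Compound stocks 10^-2 M in DMSO, diluted in 50% DMSO.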
With `O=C(O)c1ccccc1OCCN1CCC(c2cn(Cc3ccoc3)c3cc(F)ccc23)CC1` the IC50 was 0.042 µM (antagonist). For `CCCCn1cc(C2CCN(CCOc3ccccc3C(=O)O)CC2)c2ccc(F)cc21`, the IC50 was 0.047 µM (antagonist).

Target: Histamine H1 receptor (Mus musculus) (UniProt P70174)
Sequence (P70174 whole entry): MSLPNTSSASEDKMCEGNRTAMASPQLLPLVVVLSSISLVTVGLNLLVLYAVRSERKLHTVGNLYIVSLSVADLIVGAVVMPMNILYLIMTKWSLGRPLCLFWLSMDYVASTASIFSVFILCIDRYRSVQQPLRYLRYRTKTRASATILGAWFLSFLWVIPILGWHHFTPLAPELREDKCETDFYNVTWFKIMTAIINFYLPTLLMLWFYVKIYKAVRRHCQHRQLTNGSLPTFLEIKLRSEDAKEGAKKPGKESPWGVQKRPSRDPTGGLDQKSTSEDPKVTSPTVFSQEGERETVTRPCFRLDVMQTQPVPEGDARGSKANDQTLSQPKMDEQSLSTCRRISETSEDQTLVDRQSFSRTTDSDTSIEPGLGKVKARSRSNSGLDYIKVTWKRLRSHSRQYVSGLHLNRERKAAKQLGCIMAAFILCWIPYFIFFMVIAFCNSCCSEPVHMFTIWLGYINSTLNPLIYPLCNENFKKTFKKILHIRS
Assay: Ex vivo displacement of [3H]mepyramine from brain histamine H1 receptor in orally dosed Swiss Albino mouse
Assay type: functional, organism-based
Conditions: not given
Summary of the method: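 Overnight-fasted male mice (20-25 g) dosed orally at several doses (0.5% methylcellulose/0.1% Tween 80, 10 mL/kg), killed 90 min later. Whole brain homogenised in ice-cold 0.05 M Na+/K+ phosphate pH 7.4; aliquots incubated in triplicate with 2 nM final [3H]-mepyramine, 40 min at 30 °C, then filtered. Nonspecific binding from 30 mg/kg po D-chlorpheniramine; total binding from vehicle. Three animals per dose; ED50 reported.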
For `O=C(O)c1ccccc1OCCN1CCC(c2cn(Cc3ccoc3)c3cc(F)ccc23)CC1`, the ED50 was 19 mg/kg. In the case of `COc1ccc(CN2CCC(c3cn(Cc4cccs4)c4ccccc34)CC2)cc1C(=O)O`, the ED50 is reported as 11.5 mg/kg. For `CCCCn1cc(C2CCN(CCOc3ccccc3C(=O)O)CC2)c2ccc(F)cc21`, the ED50 was 10 mg/kg. `CCOCCn1cc(C2CCN(Cc3ccc(C(=O)O)cc3)CC2)c2ccccc21` showed an ED50 of 4.5 mg/kg.

Target: CYP3A4 (Homo sapiens, UniProt P08684)
Sequence (P08684 whole entry): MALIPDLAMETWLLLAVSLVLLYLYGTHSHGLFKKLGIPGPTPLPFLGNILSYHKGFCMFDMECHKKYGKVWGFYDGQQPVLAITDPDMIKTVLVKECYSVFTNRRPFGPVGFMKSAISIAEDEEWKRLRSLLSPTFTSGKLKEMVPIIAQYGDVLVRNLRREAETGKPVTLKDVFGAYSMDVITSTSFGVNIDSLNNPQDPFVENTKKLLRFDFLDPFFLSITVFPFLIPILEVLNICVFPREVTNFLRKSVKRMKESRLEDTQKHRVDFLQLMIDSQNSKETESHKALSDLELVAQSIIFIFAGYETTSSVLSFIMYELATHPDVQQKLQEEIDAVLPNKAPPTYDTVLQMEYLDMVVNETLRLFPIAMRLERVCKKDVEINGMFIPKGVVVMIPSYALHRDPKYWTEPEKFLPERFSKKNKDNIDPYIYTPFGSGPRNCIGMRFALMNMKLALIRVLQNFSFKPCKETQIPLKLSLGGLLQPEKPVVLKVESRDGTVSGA
Assay: Inhibition of CYP3A4 in human microsomes at 25 uM
Assay type: ADME, Microsome
Conditions: not given
For `COc1ccc(CN2CCC(c3cn(Cc4cccs4)c4ccccc34)CC2)cc1C(=O)O`, the inhibition at 25 µM was -5%.

Target: T1, Adrenergic receptor alpha-1 (Rattus norvegicus, UniProt P15823+P23944+P43140)
T1 sequence (P15823 whole entry): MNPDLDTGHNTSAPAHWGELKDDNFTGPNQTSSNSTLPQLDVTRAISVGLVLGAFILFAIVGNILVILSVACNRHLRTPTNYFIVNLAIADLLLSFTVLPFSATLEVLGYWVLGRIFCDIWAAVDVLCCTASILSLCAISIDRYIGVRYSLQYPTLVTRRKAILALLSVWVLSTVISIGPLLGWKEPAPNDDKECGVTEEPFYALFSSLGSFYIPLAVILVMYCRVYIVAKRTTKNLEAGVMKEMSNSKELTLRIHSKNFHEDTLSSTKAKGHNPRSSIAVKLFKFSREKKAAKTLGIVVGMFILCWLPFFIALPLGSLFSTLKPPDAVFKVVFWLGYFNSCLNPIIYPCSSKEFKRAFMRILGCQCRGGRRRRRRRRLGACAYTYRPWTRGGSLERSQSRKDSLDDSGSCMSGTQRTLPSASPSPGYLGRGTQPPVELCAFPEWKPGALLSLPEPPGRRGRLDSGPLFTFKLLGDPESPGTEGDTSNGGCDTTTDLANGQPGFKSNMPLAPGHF
T1 sequence (P23944 whole entry): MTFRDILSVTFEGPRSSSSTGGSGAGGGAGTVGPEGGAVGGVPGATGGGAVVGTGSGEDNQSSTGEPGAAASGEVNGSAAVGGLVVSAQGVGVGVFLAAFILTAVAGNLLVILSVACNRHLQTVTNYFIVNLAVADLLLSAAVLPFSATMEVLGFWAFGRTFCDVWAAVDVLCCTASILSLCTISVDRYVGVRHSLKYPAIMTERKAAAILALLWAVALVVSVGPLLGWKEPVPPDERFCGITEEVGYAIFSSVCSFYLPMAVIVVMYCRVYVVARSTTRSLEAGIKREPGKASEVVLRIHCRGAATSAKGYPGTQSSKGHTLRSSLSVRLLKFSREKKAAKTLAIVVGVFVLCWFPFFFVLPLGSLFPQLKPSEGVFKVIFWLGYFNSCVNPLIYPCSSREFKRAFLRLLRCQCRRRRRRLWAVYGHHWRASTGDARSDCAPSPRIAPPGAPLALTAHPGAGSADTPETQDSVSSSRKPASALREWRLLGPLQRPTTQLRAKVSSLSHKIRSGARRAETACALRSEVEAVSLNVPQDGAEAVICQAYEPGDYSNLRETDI
T1 sequence (P43140 whole entry): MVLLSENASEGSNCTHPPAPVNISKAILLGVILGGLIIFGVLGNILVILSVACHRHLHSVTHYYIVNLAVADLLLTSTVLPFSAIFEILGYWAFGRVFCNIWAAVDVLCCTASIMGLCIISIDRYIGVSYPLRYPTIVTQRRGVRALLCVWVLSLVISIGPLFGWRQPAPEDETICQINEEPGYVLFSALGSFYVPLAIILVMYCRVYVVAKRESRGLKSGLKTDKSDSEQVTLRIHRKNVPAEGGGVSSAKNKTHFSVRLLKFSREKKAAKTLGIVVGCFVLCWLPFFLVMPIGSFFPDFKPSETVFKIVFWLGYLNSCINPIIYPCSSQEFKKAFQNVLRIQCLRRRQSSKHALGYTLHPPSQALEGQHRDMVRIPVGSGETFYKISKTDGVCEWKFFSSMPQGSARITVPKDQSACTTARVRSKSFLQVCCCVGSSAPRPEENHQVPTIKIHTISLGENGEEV
Assay: Displacement of [3H]prazosin from adrenergic alpha-1 receptor in rat brain membranes
Assay type: cell membranes
Conditions: not given
Summary of the method: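 Rat brain membranes (340 µg protein/mL) with 0.25 nM [3H]-prazosin in 50 mM Tris-HCl pH 7.7, room temperature, 60 min, filtration. Nonspecific binding with 100 µM prazosin. Several concentrations run in duplicate; IC50 by nonlinear regression.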
`O=C(O)c1ccccc1OCCN1CCC(c2cn(Cc3ccoc3)c3cc(F)ccc23)CC1` showed an IC50 greater than 10 µM. With `COc1ccc(CN2CCC(c3cn(Cc4cccs4)c4ccccc34)CC2)cc1C(=O)O` the IC50 was greater than 10 µM. In the case of `CCCCn1cc(C2CCN(CCOc3ccccc3C(=O)O)CC2)c2ccc(F)cc21`, the IC50 is reported as greater than 10 µM.

Tested on: Cavia porcellus
Assay: Effect on QT interval prolongation in Dunkin-Hartley guinea pigs at 10 mg/kg, iv
Assay type: functional, organism-based
Design: dose 10 mg/kg
Conditions: not given
With `COc1ccc(CN2CCC(c3cn(Cc4cccs4)c4ccccc34)CC2)cc1C(=O)O` the Activity was “inactive”. With `CCOC(=O)N1CCC(=C2c3ccc(Cl)cc3CCc3cccnc32)CC1` [LORATADINE] the Activity was “inactive”.

Target: Histamine H1 receptor (Cavia porcellus) (UniProt P31389)
Sequence (P31389 whole entry): as the sequence (P31389 whole entry) above
Assay: Displacement of [3H]mepyramine from histamine H1 receptor in guinea pig cerebellum membranes at […]
Assay type: cell membranes
Conditions: Membrane
Summary of the method: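 Guinea-pig cerebellum membranes (160 µg/mL) incubated at 30 °C for 30 min with 0.7 nM [3H]-mepyramine, 0.5 mL final volume; filtration, bound radioactivity counted. Nonspecific binding with 10 µM promethazine. At least six concentrations in duplicate; IC50 by nonlinear regression. Stocks 10^-2 M in DMSO, further dilutions in 50% DMSO.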
Work on `CCOCCn1cc(C2CCN(Cc3ncccc3C(=O)O)CC2)c2ccccc21` yielded an Activity of 11%. With `CCOCCn1cc(C2CCN(Cc3ccc(C(=O)O)cc3)CC2)c2ccccc21` the Activity was 7%.

Target: Adrenergic receptor alpha-1 (Rattus norvegicus) (UniProt P15823+P23944+P43140)
Assay: Displacement of [3H]prazosin from adrenergic alpha-1 receptor in rat brain membranes at 10 uM
Assay type: cell membranes
Conditions: not given
Work on `CCOCCn1cc(C2CCN(Cc3ncccc3C(=O)O)CC2)c2ccccc21` yielded an Activity of 4%. `CCOCCn1cc(C2CCN(Cc3ccc(C(=O)O)cc3)CC2)c2ccccc21` showed an Activity of 8%.

Tested on: not listed separately
Assay: Half life in Wistar rat at 1 mg/kg, iv after 8 hrs
Assay type: ADME, organism-based
Design: dose 1 mg/kg, route intravenous
Conditions: in vivo
Summary of the method: as §1
`COc1ccc(CN2CCC(c3cn(Cc4cccs4)c4ccccc34)CC2)cc1C(=O)O` showed a half-life of 3.1 h.
